From ChEMBL document CHEMBL1143086, “Novel HCV NS5B polymerase inhibitors derived from 4-(1',1'-dioxo-1',4'-dihydro-1'lambda(6)-benzo[1',2',4']thiadiazin-3'-yl)-5-hydroxy-2H-pyridazin-3-ones. Part 3: Further optimization of the 2-, 6-, and 7'-substituents and initial pharmacokinetic assessments” (Bioorg Med Chem Lett, 2008) come the findings set out here.

Each structure is given as a SMILES string. Converted amounts (≈) assume the structure as drawn.

Series [1] can be described thus: Aqueous solubility at pH 7.4. It counts as physicochemical. The note with it: buffer. Put shortly: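 Solubility determined in water at pH 7.4.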
Series [2] is described as follows: Apparent permeability from apical to basolateral side in human Caco-2 cells at 10 uM. Type of series: ADME, cell-based. Background: Caco-2 monolayers are a common model of the intestinal barrier.
A short description of series [3]: Volume of distribution at steady state in cynomolgus monkey at 5 mg/kg, iv. It counts as ADME, organism-based, Macaca fascicularis. The note with it: in vivo, read-out: Vdss. More on the design: dose 5 mg/kg, route intravenous.
The test system of series [4] is Cynomolgus monkey. Kind of series: AUC (0 to infinity) in cynomolgus monkey at 5 mg/kg, po. It counts as ADME, organism-based, Macaca fascicularis, Plasma. Further details: time infinity, dose 5 mg/kg, route oral. The settings on record: in vivo.
Series [5] has as its system Cynomolgus monkey. Kind of series: AUC (0 to infinity) in cynomolgus monkey at 5 mg/kg, iv. It counts as ADME, organism-based, Macaca fascicularis, Plasma. The settings on record: in vivo. More on the design: time infinity, dose 5 mg/kg, route intravenous.
A short description of series [6]: Oral bioavailability in cynomolgus monkey at 5 mg/kg. It counts as ADME, organism-based, Macaca fascicularis. The note with it: in vivo.
The nature of series [7]: Ratio of drug level in liver to plasma in Sprague-Dawley rat at 3 mg/kg, po after 1 hr. Type of series: ADME, organism-based. More on the design: dose 3 mg/kg, route oral. The note with it: liver and plasma. Put shortly: (§1)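 Sprague–Dawley rats were given a single 3 mg/kg dose iv or po. Plasma and liver concentrations were measured at 1, 4, 8 and 12 h. Liver was not sampled at 1, 4 or 8 h after iv dosing. Liver-to-plasma concentration ratio was calculated at each time point.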

A short description of series [8]: Ratio of drug level in liver to plasma in Sprague-Dawley rat at 3 mg/kg, po after 4 hrs. Type of series: ADME, organism-based. More on the design: dose 3 mg/kg, route oral. The settings on record: liver and plasma. Put shortly:
as §1

Series [9] can be described thus: Ratio of drug level in liver to plasma in Sprague-Dawley rat at 3 mg/kg, po after 8 hrs. The settings on record: liver and plasma. Type of series: ADME, organism-based. More on the design: dose 3 mg/kg, route oral. In short, it runs like this:
as §1

Series [10] is described as follows: Ratio of drug level in liver to plasma in Sprague-Dawley rat at 3 mg/kg, po after 12 hrs. It counts as ADME, organism-based. More on the design: dose 3 mg/kg, route oral. The note with it: liver and plasma. Put shortly: as §1
Series [11] can be described thus: Ratio of drug level in liver to plasma in Sprague-Dawley rat at 3 mg/kg, iv after 12 hrs. The note with it: liver and plasma. Further details: dose 3 mg/kg, route intravenous. It counts as ADME, organism-based. Put shortly:
as §1

Series [12] can be described thus: Volume of distribution at steady state in iv dosed Sprague-Dawley rat. Type of series: ADME, organism-based. The settings on record: in vivo, read-out: Vdss. In short, it runs like this: (§2)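 Sprague–Dawley rats got a single 3 mg/kg dose iv or po, with n = 12 (po) and 3 (iv). Plasma concentrations were followed over time to derive PK parameters.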
Series [13] relates to Rattus norvegicus. As to the kind of experiment: AUC (0 to infinity) in po dosed Sprague-Dawley rat. More on the design: time infinity, route oral. The note with it: in vivo. Type of series: ADME, organism-based, Plasma. Put shortly:
as §2

Series [14] concerns Rattus norvegicus. As to the kind of experiment: AUC (0 to infinity) in iv dosed Sprague-Dawley rat. Type of series: ADME, organism-based, Plasma. Further details: time infinity, route intravenous. The settings on record: in vivo. In short, it runs like this: as §2
Series [15] is described as follows: Oral bioavailability in Sprague-Dawley rat. Type of series: ADME, organism-based. The note with it: in vivo. In short, it runs like this: as §2

Broadly, the solubility is the concentration that dissolves in the medium under given conditions. For orientation: Papp A→B means how fast a substance crosses the layer from the apical side. The term AUC denotes the area under the concentration-time curve, a measure of exposure. The bioavailability is dose-corrected exposure relative to a reference, in per cent. In turn, `CC(C)(C)CCn1nc(-c2cccs2)c(O)c(C2=Nc3ccc(NS(C)(=O)=O)cc3S(=O)(=O)N2)c1=O` showed a solubility in series [1] of 44 µM (≈ 24.3 µg/mL). Further, in [2], the Papp A→B at 10 µM is 0.06 ×10⁻⁶ cm/s. Also, the Vd in series [3] was found to be 0.039 L/kg. In addition, the AUC with Cynomolgus monkey [4] was determined as 241 ng·h/mL; in the series with Cynomolgus monkey [5], 17600 ng·h/mL. Further, the bioavailability in series [6] is 1%.

Usually Kp stands for the ratio of the level in a tissue or fluid to that in plasma or blood. In series [1], `CC(C)CCn1nc(-c2cccs2)c(O)c(C2=Nc3ccc(NS(C)(=O)=O)cc3S(=O)(=O)N2)c1=O` gave a solubility of 55 µM (≈ 29.6 µg/mL). Also, the Papp A→B at 10 µM in [2] is 0.016 ×10⁻⁶ cm/s. Also, the Vd amounted to 0.096 L/kg in series [3] and 0.453 L/kg in series [12]. For the same compound, the exposure (AUC) in the series on Cynomolgus monkey [4] was found to be 124 ng·h/mL; with Cynomolgus monkey [5], 10500 ng·h/mL; with Rattus norvegicus [13] it was 27 ng·h/mL; with Rattus norvegicus [14] it was 3630 ng·h/mL. The bioavailability in series [6] and in series [15] was 1% in each case. Also, in [7], the Kp at 1 h amounted to 431. The Kp at 4 h in series [8] was found to be 243. Moreover, the partition ratio (Kp) at 8 h in series [9] came to 78. Also, the concentration ratio (Kp) at 12 h in [10] turned out to be 64; in series [11], 4.
